Data reported in ChEMBL document CHEMBL1135021, “Biotinylated lithocholic acids for affinity chromatography of mammalian DNA polymerases alpha and beta” (Bioorg Med Chem Lett, 2002).
pIC50, pKi: −log10 of the molar value. Each block holds one compound with its values, some of them ahead of it.

Legend:
DNA polymerase beta [1] = molecular target: T1, DNA polymerase beta (Rattus norvegicus, UniProt P06766); test: Inhibition constant at a concentration of 10 uM on rat DNA polymerase beta as a function of template primer dose
Procedure, shortened: (§1)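 Kinetic runs used calf thymus pol α or rat pol β (0.05 units each) preincubated with compound at 0 °C for 10 min in Tris–HCl pH 7.5/DTT/glycerol/EDTA buffer. Either poly(dA)/oligo(dT)12–18 (2/1) template-primer or dTTP substrate was varied. Km and Vmax came from double reciprocal plots, Ki from Dixon plots.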

Nucleic Acid [2] = test: Inhibition constant at a concentration of 5 uM on calf DNA polymerase alpha as a function of nucleotide substrate concentration; type: nucleic-acid assay, Bos taurus; procedure, shortened: as §1
Nucleic Acid [3] = test: Inhibition constant at a concentration of 5 uM on calf DNA polymerase alpha as a function of template primer dose; type: nucleic-acid assay, Bos taurus; procedure, shortened: as §1
DNA polymerase beta [4] = molecular target: T1, DNA polymerase beta; test: Inhibitory effect on the activity of mammalian DNA polymerase beta was determined by inhibitory dose curves
Procedure, shortened: (§2)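 Calf thymus pol α (immunoaffinity-purified) and rat pol β, 0.05 units each final, with poly(dA)/oligo(dT)12–18 (2/1) and dTTP. Compounds in DMSO, sonicated 30 s, then preincubated with enzyme at 0 °C for 10 min in 50 mM Tris–HCl pH 7.5, 1 mM DTT, 50% glycerol, 0.1 mM EDTA. Mixtures added to standard reactions; activity without compound taken as 100%. IC50 from dose–response curves.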

DNA polymerase beta [5] = molecular target: T1, DNA polymerase beta; test: Inhibition constant at a concentration of 10 uM on rat DNA polymerase beta as a function of nucleotide substrate concentration; procedure, shortened: as §1
Nucleic Acid [6] = test: Inhibitory effect on the activity of mammalian DNA polymerase alpha was determined by inhibitory dose curves; type: nucleic-acid assay, Bos taurus; procedure, shortened: as §2
DNA polymerase beta [7] = molecular target: T1, DNA polymerase beta; test: Inhibition constant at a concentration of 5 uM on rat DNA polymerase beta as a function of nucleotide substrate concentration
Procedure, shortened: (§3)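 Rat DNA pol β (0.05 units final) with poly(dA)/oligo(dT)12-18 (2/1) as template-primer and dTTP as nucleotide substrate. Inhibitor was dissolved in DMSO, sonicated 30 s, then preincubated with enzyme at 0 °C for 10 min in 50 mM Tris-HCl pH 7.5, 1 mM DTT, 50% glycerol and 0.1 mM EDTA. The mix was added to standard reactions with template-primer or dTTP varied. Ki came from double-reciprocal and Dixon plots.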

Nucleic Acid [8] = test: Inhibition constant at a concentration of 25 uM on calf DNA polymerase alpha as a function of nucleotide substrate concentration; type: nucleic-acid assay, Bos taurus
Procedure, shortened: (§4)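 Calf thymus DNA pol α (immunoaffinity-purified), 0.05 units. Compound in DMSO, sonicated 30 s, preincubated with enzyme in 50 mM Tris–HCl pH 7.5, 1 mM DTT, 50% glycerol, 0.1 mM EDTA at 0 °C for 10 min. Activity measured varying poly(dA)/oligo(dT)12-18 (2/1) template-primer or dTTP nucleotide substrate. Km and Vmax were taken from double reciprocal plots and Ki from Dixon plots.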

DNA polymerase beta [9] = molecular target: T1, DNA polymerase beta; test: Inhibitory effect on the activity of rat DNA polymerase beta was determined by inhibitory dose curves
Procedure, shortened: (§5)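 Rat DNA pol β, 0.05 units, with poly(dA)/oligo(dT)12-18 template-primer and dTTP substrate. Compounds in DMSO at various concentrations, sonicated 30 s, then preincubated with enzyme in 50 mM Tris–HCl pH 7.5, 1 mM DTT, 50% glycerol, 0.1 mM EDTA at 0 °C for 10 min before addition to the reaction mix. Activity without compound was set as 100%, and IC50 was read from dose–response curves.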

Nucleic Acid [10] = test: Inhibition constant at a concentration of 25 uM on calf DNA polymerase alpha as a function of template primer dose; type: nucleic-acid assay, Bos taurus; procedure, shortened: as §4
DNA polymerase beta [11] = molecular target: T1, DNA polymerase beta; test: Inhibition constant at a concentration of 5 uM on rat DNA polymerase beta as a function of template primer dose; procedure, shortened: as §3
Nucleic Acid [12] = test: Inhibitory effect on the activity of calf thymus DNA polymerase alpha was determined by inhibitory dose curves; type: nucleic-acid assay, Bos taurus
Procedure, shortened: as §5, with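 “Calf thymus” for “Rat”, “α (immunoaffinity-purified),” for “β,”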

Compound: C[C@H](CCC(=O)O)[C@H]1CC[C@H]2[C@@H]3CCC4C[C@@H](OC(=O)CCNC(=O)CCCCCNC(=O)CCCCCNC(=O)CCCCC5SCC6NC(=O)NC65)CC[C@]4(C)[C@H]3CC[C@]12C (stereo partly specified)
- pKi (DNA polymerase beta [1]): 4.89
- pKi (Nucleic Acid [2]): 5.26
- pKi (Nucleic Acid [3]): 5.11
- pIC50 (DNA polymerase beta [4]): 4.49
- pKi (DNA polymerase beta [5]): 4.70
- pIC50 (Nucleic Acid [6]): 5.00

Compound: C[C@H](CCC(=O)O)[C@H]1CC[C@H]2[C@@H]3CCC4C[C@@H](O)CC[C@]4(C)[C@H]3CC[C@]12C (stereo partly specified)
- pKi (DNA polymerase beta [7]): 5.18
- pKi (Nucleic Acid [8]): 4.65
- pIC50 (DNA polymerase beta [9]): 4.96
- pKi (Nucleic Acid [10]): 4.82
- pKi (DNA polymerase beta [11]): 5.33
- pIC50 (Nucleic Acid [12]): 4.40

- pIC50 (DNA polymerase beta [9]): 4.51
- pIC50 (Nucleic Acid [12]): 4.54
Compound: C[C@H](CCC(=O)O)[C@H]1CC[C@H]2[C@@H]3CCC4C[C@@H](OC(=O)CCNC(=O)CCCCC5SCC6NC(=O)NC65)CC[C@]4(C)[C@H]3CC[C@]12C (stereo partly specified)

- pIC50 (DNA polymerase beta [9]): 4.34
- pIC50 (Nucleic Acid [12]): 4.38
Compound: C[C@H](CCC(=O)O)[C@H]1CC[C@H]2[C@@H]3CCC4C[C@@H](OC(=O)CCNC(=O)CCCCCNC(=O)CCCCC5SCC6NC(=O)NC65)CC[C@]4(C)[C@H]3CC[C@]12C (stereo partly specified)
